{"data": "Measured values gathered from unrelated publications", "KIT A829P": "Mast/stem cell growth factor receptor Kit (KIT, Homo sapiens, UniProt P10721, A829P)", "KIT D816H": "Mast/stem cell growth factor receptor Kit (KIT, Homo sapiens, UniProt P10721, D816H)", "KIT L576P": "Mast/stem cell growth factor receptor Kit (KIT, Homo sapiens, UniProt P10721, L576P)", "KIT autoinhibited": "Mast/stem cell growth factor receptor Kit, autoinhibited (KIT, Homo sapiens, UniProt P10721)", "note": "Protocols differ between the studies behind these lines."}
{"SMILES": "C[C@H]1CCN(c2nccc(-c3cnn4ncccc34)n2)C1", "target": "Mast/stem cell growth factor receptor Kit (KIT, Homo sapiens, UniProt P10721)", "assay": "binding", "setting": "1 µM", "measurement": "remaining binding", "result": "96%"}
{"SMILES": "Nc1ncnc2occ(-c3ccc(NC(=O)Nc4cc(C(F)(F)F)ccc4F)cc3)c12", "target": "Mast/stem cell growth factor receptor Kit (KIT, Homo sapiens, UniProt P10721, T670I/V559D)", "assay": "cell-free assay, inhibitor", "setting": "20 µM", "measurement": "remaining signal", "result": "0.05%"}
{"SMILES": "Cn1nc(C(=O)NCc2ccc(C(=O)O)cc2)cc1-c1ccc2[nH]ccc2c1", "target": "KIT A829P", "assay": "cell-free assay, competition with immobilised ligand", "setting": "0.1 µM", "measurement": "remaining binding", "result": "72%"}
{"SMILES": "Cc1ccc(C(=O)NCc2ccsc2)cc1C#Cc1cn(C(C)C)c2ncnc(N)c12", "target": "Mast/stem cell growth factor receptor Kit (KIT, Homo sapiens, UniProt P10721, V560G)", "assay": "enzyme activity, inhibitor", "setting": "1 µM", "measurement": "activity vs control", "result": "4%"}
{"SMILES": "Cc1cnc(NC2CCOCC2)nc1-n1cnc(C(=O)NC(CN)c2cc(F)cc(Cl)c2)c1 (stereo not shown)", "target": "KIT D816H", "assay": "enzyme activity, inhibitor, radiometric", "setting": "1 µM", "measurement": "remaining activity", "result": "96%"}
{"SMILES": "N[C@H]1CCN(c2nccc(-c3cnn4ncccc34)n2)C1", "target": "KIT A829P", "assay": "binding", "setting": "1 µM", "measurement": "remaining binding", "result": "100%"}
{"SMILES": "CNC(=O)Nc1ccc2c(c1)CC[C@@]21OC(=O)N(CC(=O)N(Cc2ccc(F)cc2)[C@@H](C)C(F)(F)F)C1=O", "target": "Mast/stem cell growth factor receptor Kit (KIT, Homo sapiens, UniProt P10721, V559D/V654A)", "assay": "cell-free assay, competition with immobilised ligand", "setting": "1 µM", "measurement": "remaining binding", "result": "90%"}
{"SMILES": "CN(CCCC(F)(F)F)c1nccc(-c2cnn3ncccc23)n1", "target": "KIT L576P", "assay": "binding", "setting": "1 µM", "measurement": "remaining binding", "result": "93%"}
{"SMILES": "CC/C(=N\\NC(=O)NCc1cccc(O)c1)c1ccc(O)c(C)c1O", "target": "Mast/stem cell growth factor receptor Kit (KIT, Homo sapiens, UniProt P10721, D816Y)", "assay": "enzyme activity, inhibitor", "setting": "0.1 µM", "measurement": "inhibition", "result": "-0.1%"}
{"SMILES": "CCS(=O)(=O)c1cc2cc(C[C@@](O)(CC(C)(C)c3ccc(F)cc3C(N)=O)C(F)(F)F)[nH]c2cn1", "target": "KIT D816H", "assay": "cell-free assay, competition with immobilised ligand", "setting": "1 µM", "measurement": "remaining binding", "result": "51%"}
{"SMILES": "Cc1cc(NC(=O)c2cccc3cc(-c4cccc5[nH]nc(N)c45)ccc23)ccc1F", "target": "KIT D816H", "assay": "enzyme activity, inhibitor", "setting": "0.1 µM", "measurement": "activity vs control", "result": "37%"}
{"SMILES": "CC1=C(C#N)C(c2ccc3c(c2)c(NC(=O)c2ccccc2C)nn3C)C(C#N)=C(C)N1", "target": "KIT L576P", "assay": "cell-free assay, competition with immobilised ligand", "setting": "1 µM", "measurement": "remaining binding", "result": "100%"}
{"SMILES": "COc1ccnn2ncc(-c3ccnc(N(C)C)n3)c12", "target": "KIT L576P", "assay": "binding", "setting": "1 µM", "measurement": "remaining binding", "result": "100%"}
{"SMILES": "C[C@@H]1CN(c2cc(-c3nn(C)c4ccc(OC5(C)CC5)cc34)ncn2)C[C@H](C)O1", "target": "KIT autoinhibited", "assay": "cell-free assay, competition with immobilised ligand", "setting": "1 µM", "measurement": "remaining binding", "result": "97%"}
{"SMILES": "CC1CCCN1c1nccc(-c2cnn3ncccc23)n1 (stereo not shown)", "target": "KIT autoinhibited", "assay": "binding", "setting": "1 µM", "measurement": "remaining binding", "result": "100%"}
{"SMILES": "COc1cc(-c2cc(-c3ccc(N4CCNCC4)cc3)cnc2N)cc(OC)c1OC", "target": "Mast/stem cell growth factor receptor Kit (KIT, Homo sapiens, UniProt P10721, D816V)", "assay": "enzyme activity, inhibitor", "setting": "1 µM", "measurement": "inhibition", "result": "8%"}
